Data: ChEMBL document CHEMBL3856197 (Eur J Med Chem, 2016)
Active and inactive are the calls of the source. The rule behind the calls is not given here.

Legend:
[1] = Anticancer activity against BMOL-T cells assessed as doubling time at 8 uM; format: functional, Mus musculus
Procedure, shortened: (§1)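 BMOL-NT (low passage, p<15) or BMOL-T (p>30) mouse liver progenitor cells in Williams' E medium. Seeded at 1,500 (NT) or 1,000 (T) cells per well, allowed to attach, then compound added as 2x solution to 1x final. Cellavista imaging twice daily for 5 days or until 80% confluent. Log % well coverage plotted against time; doubling time taken from log-phase linear portion.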

[2] = Anticancer activity against BMOL-T cells assessed as doubling time at 0 to 6 uM; format: functional, Mus musculus; procedure, shortened: as §1
[3] = Antimitotic activity against BMOL-T cells assessed as mitotic index at 10 uM measured after 3 days by phosphohistone H3 staining-based method relative to control; format: functional, Mus musculus
Procedure, shortened: (§2)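 BMOL-NT or BMOL-T cells, compound at 10 μM for three days. Fixed in 4% paraformaldehyde/0.1% Triton X-100, then phospho-histone H3 antibody 60 min at room temperature with nuclear counterstain, Cellavista imaging. Colcemid 1 μg/mL overnight as positive control. Mitotic index is % positive cells per well, mean of replicate wells, three cell lots.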

Mus musculus [4] = species: Mus musculus; assay: Cytotoxicity against BMOL-NT cells assessed as doubling time at 0 to 10 uM; format: toxicity, cell-based; procedure, shortened: as §1
[5] = Growth inhibition of BMOL-T cells assessed as increase in doubling time at 8 uM after 2 days relative to control; format: functional, Mus musculus; design: scale not given: the % may be the effect or the level left; procedure, shortened: as §1
[6] = Antimitotic activity against BMOL-NT cells assessed as reduction in mitotic index at 10 uM measured after 3 days by phosphohistone H3 staining-based method; format: cell-based; design: scale not given: the % may be the effect or the level left; conditions: mouse, 72 h; procedure, shortened: as §2
[7] = Growth inhibition of BMOL-T cells assessed as increase in doubling time at 10 uM after 2 days relative to control; format: functional, Mus musculus; design: scale not given: the % may be the effect or the level left; procedure, shortened: as §1
[8] = Growth inhibition of BMOL-T cells; format: functional; conditions: Mus musculus; procedure, shortened: as §1
[9] = Anticancer activity against BMOL-T cells assessed as doubling time at 10 uM; format: functional, Mus musculus; procedure, shortened: as §1
[10] = target: T1, Nuclear factor NF-kappa-B p100 subunit (Mus musculus) (UniProt Q9WTK5); assay: Inhibition of NF-kappaB2 in BMOL-T cells assessed as reduction in p52 formation by western blot analysis relative to control; format: cell-based; conditions: concentration not given here
T1 sequence (whole entry): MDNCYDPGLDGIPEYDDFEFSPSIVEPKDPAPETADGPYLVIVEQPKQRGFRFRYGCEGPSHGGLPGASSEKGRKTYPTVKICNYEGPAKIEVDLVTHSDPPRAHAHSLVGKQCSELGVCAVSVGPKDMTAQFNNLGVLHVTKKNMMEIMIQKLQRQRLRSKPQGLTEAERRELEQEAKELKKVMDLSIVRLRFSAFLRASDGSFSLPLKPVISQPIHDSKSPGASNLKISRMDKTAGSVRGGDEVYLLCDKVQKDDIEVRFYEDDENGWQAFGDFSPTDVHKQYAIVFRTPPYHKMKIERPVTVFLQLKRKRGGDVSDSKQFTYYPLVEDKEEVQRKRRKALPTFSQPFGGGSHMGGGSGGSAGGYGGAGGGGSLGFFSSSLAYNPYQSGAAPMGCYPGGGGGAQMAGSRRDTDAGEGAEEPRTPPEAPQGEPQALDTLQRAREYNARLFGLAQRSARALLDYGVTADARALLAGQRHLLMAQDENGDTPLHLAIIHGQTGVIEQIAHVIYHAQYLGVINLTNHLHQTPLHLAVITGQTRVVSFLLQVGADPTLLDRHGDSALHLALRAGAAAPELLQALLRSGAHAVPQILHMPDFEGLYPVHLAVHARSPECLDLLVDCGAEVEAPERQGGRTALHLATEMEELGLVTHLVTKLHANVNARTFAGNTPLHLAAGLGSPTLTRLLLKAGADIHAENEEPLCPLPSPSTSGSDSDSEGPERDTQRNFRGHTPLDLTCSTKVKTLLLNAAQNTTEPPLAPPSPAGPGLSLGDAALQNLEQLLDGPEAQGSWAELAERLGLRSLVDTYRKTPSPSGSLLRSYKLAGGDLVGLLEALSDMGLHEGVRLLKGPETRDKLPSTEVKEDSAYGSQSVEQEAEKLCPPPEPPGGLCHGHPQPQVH
Procedure, shortened: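 BMOL-T cells exposed to compound as in the growth assay, lysed in DISC buffer. Western blot with primary antibodies overnight and HRP secondaries 1 h, all diluted in 5% skim milk in TBS-T, chemiluminescent detection. Bands normalised to β-actin; p52/p100 ratio and phospho-p65 compared with control.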

[11] = Induction of apoptosis in BMOL-T cells assessed as increase in fragmented DNA at 10 uM measured after 3 days relative to control; format: functional, Mus musculus
Procedure, shortened: (§3)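 BMOL-NT or BMOL-T cells, compound at 10 μM for three days. Fixed in 4% paraformaldehyde/0.1% Triton X-100, DNA fragmentation labelling reaction 60 min at 37 °C, nuclear dye 5 min, Cellavista imaging. Cisplatin 8 μg/mL for 24 h as positive control. Apoptotic index is % cells with fragmented DNA per well, three cell lots.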

BMOL-T [12] = assay: Anticancer activity against BMOL-T cells assessed as cell growth inhibition at 10 uM; format: functional, cell-based; conditions: Mus musculus; procedure, shortened: as §1
[13] = Growth inhibition of BMOL-NT cells; format: cell-based; conditions: mouse; procedure, shortened: as §1
Mus musculus [14] = species: Mus musculus; assay: Cytotoxicity against BMOL-NT cells assessed as cell growth inhibition at 10 uM; format: toxicity, cell-based; procedure, shortened: as §1
[15] = Induction of apoptosis in BMOL-NT cells assessed as increase in fragmented DNA at 10 uM measured after 3 days relative to control; format: cell-based; conditions: mouse, 72 h; procedure, shortened: as §3
BMOL-T [16] = assay: Anticancer activity against BMOL-T cells assessed as cell growth inhibition at 100 uM; format: functional, cell-based; conditions: Mus musculus; procedure, shortened: as §1
Mus musculus [17] = species: Mus musculus; assay: Cytotoxicity against BMOL-NT cells assessed as induction of cell death at 100 uM; format: toxicity, cell-based
Procedure, shortened: (§4)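 Mouse bipotential oval (liver progenitor) line BMOL-NT (passage <15) grown in Williams' E medium with 5% FBS, EGF, IGF-II and insulin. Plated at 1,500 cells/well; next day compound added as a 2x solution to give 1x final. Confluency imaged on Cellavista twice daily for 5 days or until 80% confluent. Growth curves plotted from log confluency; doubling time taken from the log-phase linear portion.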

Mus musculus [18] = species: Mus musculus; assay: Cytotoxicity against BMOL-NT cells assessed as induction of cell death up to 100 uM; format: toxicity, cell-based; procedure, shortened: as §4
[19] = Growth inhibition of BMOL-T cells assessed as doubling time at 1 uM (reference value: 27 to 34 hrs); format: functional, Mus musculus; procedure, shortened: as §1
[20] = Growth inhibition of BMOL-T cells assessed as doubling time at 10 uM (reference value: 27 to 34 hrs); format: functional, Mus musculus; procedure, shortened: as §1
[21] = Growth inhibition of BMOL-NT cells assessed as increase in doubling time at 10 uM after 2 days relative to control; format: cell-based; design: scale not given: the % may be the effect or the level left; conditions: mouse, 48 h; procedure, shortened: as §1
[22] = Growth inhibition of BMOL-NT cells assessed as population doubling time at 0.5 uM (reference value: 29 to 32.5 hrs); format: cell-based; conditions: mouse; procedure, shortened: as §1
[23] = Growth inhibition of BMOL-NT cells assessed as doubling time at 10 uM (reference value: 29 to 32.5 hrs); format: cell-based; conditions: mouse; procedure, shortened: as §1
[24] = Growth inhibition of BMOL-NT cells assessed as population doubling time at 2 uM (reference value: 29 to 32.5 hrs); format: cell-based; conditions: mouse; procedure, shortened: as §1
[25] = Growth inhibition of BMOL-T cells assessed as doubling time at 8 uM (reference value: 27 to 34 hrs); format: functional, Mus musculus; procedure, shortened: as §1
[26] = Growth inhibition of BMOL-T cells assessed as doubling time at 2 uM (reference value: 27 to 34 hrs); format: functional, Mus musculus; procedure, shortened: as §1
[27] = Growth inhibition of BMOL-NT cells assessed as population doubling time at 1 uM (reference value: 29 to 32.5 hrs); format: cell-based; conditions: mouse; procedure, shortened: as §1
[28] = system: BMOL-NT cells (Mus musculus); assay: Growth inhibition of BMOL-NT cells at 10 uM after 2 days relative to control; conditions: 48 h, read-out: GI
[29] = Growth inhibition of BMOL-NT cells assessed as increase in doubling time at 8 uM after 2 days relative to control; format: cell-based; design: scale not given: the % may be the effect or the level left; conditions: mouse, 48 h; procedure, shortened: as §1
[30] = Growth inhibition of BMOL-NT cells assessed as doubling time at 4 uM (reference value: 29 to 32.5 hrs); format: cell-based; conditions: mouse; procedure, shortened: as §1
[31] = Growth inhibition of BMOL-NT cells assessed as doubling time at 8 uM (reference value: 29 to 32.5 hrs); format: cell-based; conditions: mouse; procedure, shortened: as §1
[32] = Growth inhibition of BMOL-T cells assessed as doubling time at 0.5 uM (reference value: 27 to 34 hrs); format: functional, Mus musculus; procedure, shortened: as §1

SMILES: CC(C)c1ccc(Nc2cccc3c2C(=O)N(C2CCC(=O)NC2=O)C3=O)cc1 (stereo not drawn)
- Time [1]: 26 h
- Time [2]: 23 h
- Activity [3]: 34%
- Time (Mus musculus [4]): 31 h
- Activity [5]: 11%
- Activity [6]: Non-Toxic
- Activity [7]: 26 - 27%
- GI50 [8]: 40 µM
- Time [9]: 30 h
- inhibition [10]: 30%
- fold change (FC) [11]: 1.6 - 4
- growth inhibition (GI) (BMOL-T [12]): Active
- GI50 [13]: 60 µM
- Activity (Mus musculus [14]): Non-Toxic
- fold change (FC) [15]: 1.5

SMILES: CC(C)(C)c1ccc(Nc2ccc3c(c2)C(=O)N(C2CCC(=O)NC2=O)C3=O)cc1 (stereo not drawn)
- growth inhibition (GI) (BMOL-T [16]): Active
- GI50 [8]: 100 µM
- Activity (Mus musculus [17]): Toxic
- GI50 [13]: 100 µM

SMILES: O=CC#Cc1cccc2c1C(=O)N(C1CCC(=O)NC1=O)C2=O (racemic)
- Activity (Mus musculus [18]): Non-Toxic

SMILES: CCCCCc1ccc(Nc2cccc3c2C(=O)N(C2CCC(=O)NC2=O)C3=O)cc1 (stereo not drawn)
- growth inhibition (GI) (BMOL-T [16]): Active
- GI50 [8]: 100 µM
- Activity (Mus musculus [17]): Toxic
- GI50 [13]: 100 µM

SMILES: Nc1cccc2c1CN(C1CCC(=O)NC1=O)C2=O (stereo not drawn) [LENALIDOMIDE]
- Activity (Mus musculus [17]): Toxic
- GI50 [13]: 100 µM

SMILES: O=C1CCC(N2C(=O)c3ccccc3C2=O)C(=O)N1 (stereo not drawn) [THALIDOMIDE]
- Activity (Mus musculus [17]): Toxic
- GI50 [13]: 100 µM

SMILES: O=CC#Cc1ccc2c(c1)C(=O)N(C1CCC(=O)NC1=O)C2=O (stereo not drawn)
- Activity (Mus musculus [18]): Non-Toxic

SMILES: CCCCCc1ccc(Nc2ccc3c(c2)C(=O)N(C2CCC(=O)NC2=O)C3=O)cc1 (stereo not drawn)
- GI50 [8]: 60 µM
- growth inhibition (GI) (BMOL-T [12]): Active
- GI50 [13]: 60 µM
- Activity (Mus musculus [14]): Non-Toxic

SMILES: CNC(=O)c1cc(Oc2ccc(NC(=O)Nc3ccc(Cl)c(C(F)(F)F)c3)cc2)ccn1 [SORAFENIB]
- Time [19]: 33.2 to 34.2 h
- Time [20]: 79 h
- Activity [21]: 101 to 134%
- Activity [3]: 62%
- Time [22]: 31.9 to 32.5 h
- Activity [5]: 36 - 144%
- Activity [6]: 66 to 87%
- Time [23]: 68 h
- Activity [7]: 193 - 235%
- Time [24]: 33.3 to 33.7 h
- Time [25]: 65 to 66 h
- Time [26]: 34.4 to 35 h
- Time [27]: 32.5 to 34.7 h
- fold change (FC) [11]: 38
- inhibition of growth at 10 µM [28]: 70%
- Activity [29]: 100 to 128%
- Time [30]: 37.4 to 37.9 h
- Time [31]: 58 to 74 h
- Time [32]: 28.05 to 35 h
- fold change (FC) [15]: 2.5 to 18.1
